High-throughput results from PubChem.
Only some compounds are listed: those with a hit (about 2.5% of all), similar ones and a draw of the others.
SIRT5 block – sirtuin-5 (human) deacylase inhibition; Q9NXA8; Purified SirT5, succinyl-peptide AMC, trypsin-coupled fluorescence; inhibition, % at 15 µM; 1.1% of 330,000 active; AID 652115; in the data active = inhibition above about 15%; inconclusive = no clear call, values can overlap the other calls
Target sequence (Q9NXA8 whole entry, looked up): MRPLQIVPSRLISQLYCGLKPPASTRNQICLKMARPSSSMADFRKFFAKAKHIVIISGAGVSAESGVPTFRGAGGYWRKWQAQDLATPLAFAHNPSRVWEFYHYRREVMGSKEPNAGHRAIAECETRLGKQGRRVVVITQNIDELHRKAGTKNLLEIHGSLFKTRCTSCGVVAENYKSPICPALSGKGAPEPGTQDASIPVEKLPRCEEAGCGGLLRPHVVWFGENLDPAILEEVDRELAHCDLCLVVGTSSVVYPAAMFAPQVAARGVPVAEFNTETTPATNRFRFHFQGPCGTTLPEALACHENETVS
ERAP1 inh – ERAP1 (human) enzyme inhibition. Q9NZ08. recombinant ERAP1, Leu-AMC fluorescence, 60 min. inhibition, % at 10.7 µM. 0.15% of 340,000 active. AID 652197;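 active = mean replicate inhibition of at least 30%, or all replicates individually reaching that 30% level; inactive = mean below 30% and not every replicate reaching it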;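 also: 0% = neutral control wells and 100% = L-leucinethiol positive control wells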
DENV2 CPE rescue – protects cells from dengue virus 2 cytopathic effect; DENV2-infected cells, cytopathic effect rescue, plate reader; 1.7% of 350,000 active; CPE inhibition, % at 9.99 µM; AID 651640; in the data active = CPE inhibition above about 20%, passing the limit was not always enough; inconclusive = no clear call, values can overlap the other calls; tested in BHK-21 cells;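 also: 0% = median of neutral control wells and 100% = median of positive control wells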
E-sel inducer – induces E-selectin expression in human endothelial cells; P16581; HUVEC E-selectin immunofluorescence imaging; normalized: neutral wells 0, TNF-alpha wells 100; activation, % at 7.58 µM; 0.37% of 260,000 active;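 active = mean E-selectin-positive cell signal at least 10% of the positive control, reached in at least 60% of replicates, without over 20% cell loss; inconclusive = no rule given, readout overlaps actives, possibly toxicity-flagged; inactive = the rest, including those meeting only one limit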
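Assay system: HUVEC primary endothelial cells. Input: 3,000 HUVEC seeded per well. Doses: one compound dose added by pin transfer. Read-out basis: % PE-positive cells. Benchmarks: TNF-alpha high, DMSO low. Detection: immunofluorescence imaging. Buffer or medium: EGM-2, gelatin.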
PglD inh – PglD (C. jejuni) enzyme inhibition. purified PglD enzyme, DTNB colorimetric CoA detection. inhibition, % at 12.5 µM. 0.098% of 360,000 active; in the data active = inhibition above about 16%, passing the limit was not always enough; inconclusive = no clear call, values can overlap the other calls
* marks the source's active call; other numbers are inactive results; ? = inconclusive; / = no result given; ! = not active in a repeat.

SMILES	SIRT5 block	ERAP1 inh	DENV2 CPE rescue	E-sel inducer	PglD inh
CCN(CC)CCNC(=S)Nc1ccc2nc(N3CCN(CC)CC3)cc(C)c2c1	-3.1	-0.2	6.1	-0.1	0.3
COc1ccc(S(=O)(=O)Nc2ccc3c(c2)C(=O)N([C@@H](C)CO)C[C@@H](C)[C@H](CN(C)S(=O)(=O)c2ccc(C)cc2)OCCCC[C@@H](C)O3)cc1	18.5*	-0.5	?	/	3.7
CCC(=O)N1CCCCN2[C@H](C1)[C@H](c1ccc(-c3cccc(C#N)c3)cc1)[C@@H]2CO	1.7	-1.6	0.5	-0.2	-5.4
COc1ccc(CCN(C)C2CCCN(S(=O)(=O)N(C)C)C2)cc1OC (stereo unspecified)	15.2*	-0.6	5.8	/	-14.9
CC(=O)c1c(C)[nH]c(C(=O)Nc2ccc(Cl)cc2F)c1C	-4.5	-5.5	-6.5	/	/
C[C@@H]1CN([C@@H](C)CO)C(=O)c2cc(NC(=O)Nc3ccc(F)cc3)ccc2O[C@@H]1CN(C)C	-4.2	-0.5	5.4	-1.0	0.0
O=C(c1ccc(F)cc1)N1CC(=O)N2[C@H](CO)[C@H](c3ccc(-c4ccccc4)cc3)[C@H]2C1	-1.5	-1.0	24.4*	0.0	/
O=C(NCc1ccc(N2CCCC2=O)cc1)Nc1cccc(Cl)c1	-1.0	-2.5	-0.3	/	-2.1
COc1ccc(-c2sc3ccccc3c2/C=C/c2ccncc2)cc1	2.6	-1.6	20.5*	0.0	-9.7
CCN(CC(=O)Nc1ccccc1OC)CC(=O)Nc1sccc1C#N	15.4*	-3.0	-4.3	-0.1	-4.2
N#C[C@@H]1[C@@H](c2ccc(-c3cccc(F)c3)cc2)[C@H](CO)N1c1nc(-c2ccccc2)cs1	7.3	-5.8	90.5*	-0.1	/
Cc1ccc(-c2cnc3c(c2)C(=O)N([C@H](C)CO)C[C@H](C)[C@@H](CN(C)CC2CCCC2)O3)cc1	2.8	-2.5	-0.2	0.2	1.6
Cc1ccc(C)c(S(=O)(=O)Nc2ccccc2C(=O)Nc2ccc(S(=O)(=O)Nc3ncccn3)cc2)c1	18.7*	-5.6	17.1	0.3	6.3
O=C(c1ccccc1Cc1ccccc1)N1CCN(S(=O)(=O)c2ccccc2)CC1	-2.0	-5.7	68.2*	0.3	0.6
C[C@@H]1CN([C@@H](C)CO)C(=O)c2cc(NC(=O)Nc3ccccc3)ccc2O[C@H]1CN(C)Cc1ccc(C(F)(F)F)cc1	2.9	-4.8	21.4*	0.4	-6.1
CCCc1cn(CC[C@H]2CC[C@H](NC(=O)C3CCCCC3)[C@@H](CO)O2)nn1	3.1	0.4	3.0	-0.4	-1.5
N#Cc1c(Cl)cccc1N1CCCC1	-2.4	/	-0.1	-0.3	-4.9
COc1cc(OC)cc(-c2nnc(NC(=O)CCS(=O)(=O)c3ccc(F)cc3)o2)c1	-3.1	0.6	-0.2	/	2.7
C[C@H](CO)N1C[C@H](C)[C@H](CN(C)Cc2ccc(Cl)c(Cl)c2)Oc2ccc(NC(=O)Cc3ccccc3)cc2CC1=O	6.1	0.0	-16.5	-2.0	-1.2
COCC(=O)N(C)C[C@H]1Oc2cc(-c3ccc(F)cc3)ccc2S(=O)(=O)N([C@@H](C)CO)C[C@H]1C	13.3	-1.2	-6.8	125.4*	15.5
Cc1ccccc1Nc1ccc2nonc2c1[N+](=O)[O-]	29.1*	-4.4	-3.0	/	-4.9
C[C@@H]1CN([C@@H](C)CO)C(=O)c2cc(NS(=O)(=O)c3ccc(F)cc3)ccc2O[C@@H](C)CCCCO[C@@H]1CN(C)Cc1ccc(C(F)(F)F)cc1	-3.4	-3.6	2.9	-0.1	-2.8
Cc1noc(C)c1NC(=O)N(C)C[C@H]1Oc2ccc(NC(=O)Nc3ccccc3)cc2C(=O)N([C@@H](C)CO)C[C@H]1C	-2.6	-1.8	2.6	/	1.9
C[C@H](CO)N1C[C@H](C)[C@H](CN(C)S(=O)(=O)c2ccccc2)Oc2ccc(NC(=O)Nc3ccc4c(c3)OCO4)cc2CC1=O	16.2*	1.5	-4.6	1.0	/
CCN(C(=O)CSc1nc2ccccc2o1)C1CCS(=O)(=O)C1 (stereo unspecified)	-9.7	4.9	-2.1	/	-7.0
SMILES	SIRT5 block	ERAP1 inh	DENV2 CPE rescue	E-sel inducer	PglD inh
COC(=O)c1cc(C(=O)OC)cc(-n2c(C)cc(C(=O)COC(=O)CNS(=O)(=O)c3ccc(C)cc3)c2C)c1	-0.4	-0.3	-12.3	/	/
C[C@@H]1CN([C@@H](C)CO)C(=O)c2cc(NC(=O)Cc3ccccc3)ccc2O[C@@H]1CN(C)Cc1ccc(Cl)c(Cl)c1	8.2	1.6	5.2	34.9*	42.2
COc1ccc(NC(=O)Nc2ccc3c(c2)C(=O)N([C@@H](C)CO)C[C@@H](C)[C@H](CN(C)S(=O)(=O)c2ccc(F)cc2)OCCCC[C@@H](C)O3)cc1	15.4*	0.7	-9.2	/	-0.5
CN(C)c1cccc(C(=O)Nc2ccc(S(=O)(=O)Nc3nccs3)cc2)c1	/	/	/	/	-4.6
CCOc1cc(OCC)cc(C(=O)N2CCC[C@H]2C(=O)N2CCC[C@H]2C(=O)NCc2ccc(F)cc2F)c1	0.8	1.3	7.6	-0.1	/
CCOC(=O)c1sc2nc(OCc3cccnc3)cc(C)c2c1N	24.8*	0.5	14.0	0.0	/
COc1cccc(S(=O)(=O)N[C@H]2CC[C@H](CCNC(=O)Cc3ccncc3)O[C@@H]2CO)c1	15.8*	2.9	-1.8	0.0	-3.1
CS(=O)(=O)N(CCC#N)Cc1ccco1	16.1*	0.3	-2.0	-0.6	/
O=C(O)CN1CCN(Cc2ccccc2F)C1=O	-3.3	-3.0	10.0	/	-0.1
CCC(=O)Nc1ccc2c(c1)C(=O)N(C)[C@@H]1CC[C@H](CC(=O)NC3CCCC3)O[C@H]1CO2	0.5	2.7	43.5*	0.0	0.9
Cc1ccc(/C=N/NC(=O)CNC(=O)COc2ccccc2)cc1	-0.5	-0.6	-7.7	/	/
C[C@@H]1CN([C@@H](C)CO)C(=O)c2cc(NC(=O)C3CCCCC3)ccc2O[C@H]1CN(C)C(=O)Nc1ccc(F)cc1	10.8	1.6	2.0	-2.5	0.3
CO[C@@H]1CN(C)C(=O)c2ccc(NC(=O)c3cccc(F)c3)cc2OC[C@@H](C)NC[C@H]1C	4.5	-4.0	30.7*	0.0	0.4
C[C@@H]1CN([C@@H](C)CO)S(=O)(=O)c2ccc(C#Cc3ccc(F)cc3)cc2O[C@H]1CN(C)C(=O)NC1CCCCC1	18.8*	2.0	-1.0	-1.3	-1.8
C[C@H](CO)N1C[C@H](C)[C@@H](CN(C)Cc2ccc(F)cc2)Oc2ncc(C#CCN(C)C)cc2C1=O	-2.0	-1.0	20.7*	-0.8	0.5
COc1ccccc1CN1C(=O)c2ccccc2[C@](Cc2ccccc2I)(C(=O)NCCN2CCOCC2)[C@@H]1c1ccc(CO)cc1	2.4	-0.4	7.4	/	-18.3
O=C1c2ccc(Oc3ccc([N+](=O)[O-])cc3)cc2C(=O)N1CCCO	0.7	3.6	-1.4	/	-3.7
COc1ccc(S(=O)(=O)N(C)C[C@H]2OCCCC[C@@H](C)Oc3ccc(NC(=O)Nc4ccc(F)cc4)cc3C(=O)N([C@@H](C)CO)C[C@@H]2C)cc1	15.7*	2.2	-2.8	0.5	2.8
C[C@@H]1CN([C@H](C)CO)S(=O)(=O)c2ccc(C#CC3CC3)cc2O[C@H]1CN(C)Cc1ccc(F)cc1	16.0*	-2.5	-7.4	0.4	-3.8
